The text below walks through data of ChEMBL document CHEMBL4177580, “New 5-HT1A, 5HT2A and 5HT2C receptor ligands containing a picolinic nucleus: Synthesis, in vitro and in vivo pharmacological evaluation” (Bioorg Med Chem, 2017).

Activity calls are given as the source filed them. The rule behind the calls is not given here. Bounds are passed on as bounds.

In general, Ki refers to a measure of affinity in units of concentration, obtained from inhibition or displacement. A higher Ki goes with weaker binding. The term EC50 denotes the concentration at which the effect is half-maximal. One may read the Emax as the maximal effect, on the per cent scale that the assay sets.

Experiment [1] has as its target T1, 5-hydroxytryptamine receptor 1A (Rattus norvegicus, UniProt P19327).
T1 sequence (P19327 whole entry): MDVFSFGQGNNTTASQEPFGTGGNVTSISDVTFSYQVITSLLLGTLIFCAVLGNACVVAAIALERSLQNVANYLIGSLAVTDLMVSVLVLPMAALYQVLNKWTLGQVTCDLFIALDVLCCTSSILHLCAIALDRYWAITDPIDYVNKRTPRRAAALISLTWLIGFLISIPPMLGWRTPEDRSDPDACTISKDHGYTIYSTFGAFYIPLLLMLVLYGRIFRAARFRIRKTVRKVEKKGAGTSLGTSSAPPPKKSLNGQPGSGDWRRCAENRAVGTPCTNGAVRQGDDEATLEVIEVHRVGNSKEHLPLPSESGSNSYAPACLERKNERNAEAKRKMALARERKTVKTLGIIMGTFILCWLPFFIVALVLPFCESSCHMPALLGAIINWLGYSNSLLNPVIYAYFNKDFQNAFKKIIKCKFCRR
Kind of experiment: Displacement of [3H]-8-OH-DPAT from serotonin 5-HT1A receptor in Sprague-Dawley rat brain cortex homogenates incubated for 30 mins by liquid scintillation spectrometry. For orientation: In a radioligand displacement assay an active substance lowers the binding of a labelled ligand.

In experiment [2] the target is T2, 5-hydroxytryptamine receptor 2A (Rattus norvegicus, UniProt P14842). The experiment can be described thus: Displacement of [3H]ketanserin from serotonin 5-HT2A receptor in Sprague-Dawley rat brain cortex homogenates incubated for 15 mins by liquid scintillation spectrometry.
T2 sequence (P14842 whole entry): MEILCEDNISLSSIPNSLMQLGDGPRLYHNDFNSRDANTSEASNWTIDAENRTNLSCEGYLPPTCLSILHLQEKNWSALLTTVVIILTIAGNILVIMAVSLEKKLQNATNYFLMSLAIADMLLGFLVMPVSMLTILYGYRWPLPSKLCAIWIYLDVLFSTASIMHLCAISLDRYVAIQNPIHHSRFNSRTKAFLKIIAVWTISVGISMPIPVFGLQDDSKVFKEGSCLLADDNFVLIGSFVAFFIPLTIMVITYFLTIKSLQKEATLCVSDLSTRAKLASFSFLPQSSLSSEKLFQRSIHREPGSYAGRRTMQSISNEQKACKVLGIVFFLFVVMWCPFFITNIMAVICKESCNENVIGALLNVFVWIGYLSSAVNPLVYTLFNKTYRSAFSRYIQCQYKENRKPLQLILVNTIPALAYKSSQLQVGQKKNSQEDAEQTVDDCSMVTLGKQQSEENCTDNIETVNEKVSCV
Experiment [3] concerns the target T3, 5-hydroxytryptamine receptor 2C (Rattus norvegicus, UniProt P08909).
T3 sequence (P08909 whole entry): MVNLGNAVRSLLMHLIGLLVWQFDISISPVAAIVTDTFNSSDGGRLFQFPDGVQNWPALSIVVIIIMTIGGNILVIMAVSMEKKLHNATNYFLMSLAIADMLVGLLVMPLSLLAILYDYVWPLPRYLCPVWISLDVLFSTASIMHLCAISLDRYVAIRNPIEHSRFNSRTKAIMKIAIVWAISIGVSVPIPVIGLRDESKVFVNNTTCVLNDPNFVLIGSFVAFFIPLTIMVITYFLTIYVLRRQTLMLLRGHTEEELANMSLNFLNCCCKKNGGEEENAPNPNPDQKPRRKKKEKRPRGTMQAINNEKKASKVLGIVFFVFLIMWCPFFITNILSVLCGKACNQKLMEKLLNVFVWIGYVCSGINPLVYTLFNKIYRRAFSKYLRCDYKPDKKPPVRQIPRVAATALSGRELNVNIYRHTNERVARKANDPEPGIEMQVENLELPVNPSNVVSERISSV
The experiment can be described thus: Displacement of [3H]mesulergine from serotonin 5-HT2C receptor in Sprague-Dawley rat brain cortex homogenates incubated for 15 mins by liquid scintillation spectrometry.

For experiment [4], the target named is T2, 5-hydroxytryptamine receptor 2A. Kind of experiment: Antagonist activity at 5-HT2A receptor in Sprague-Dawley rat ielum assessed as reduction in 5-HT-evoked contraction. The class given is functional. In a few lines:
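Ileum segments from CO2-asphyxiated rats, longitudinal contractions recorded isotonically (0.5 g load) in 20 mL Krebs at 37°C gassed with 95% O2/5% CO2; 60 min equilibration, then three additions of 5-HT (10^-5 M) for stable control contractions. Compounds dissolved in DMSO (<0.01%), 10 min contact per concentration. IC50 (50% inhibition of 5-HT contraction) and Emax derived by curve fitting; mean (SEM).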

Experiment [5] addresses 5-hydroxytryptamine receptor 2A (Rattus norvegicus) (UniProt P14842). Kind of experiment: Antagonist activity at 5-HT2A receptor in Sprague-Dawley rat ielum assessed as reduction in 5-HT-evoked contraction relative to control. The class given is functional.
For experiment [6] the target is unchanged. Kind of experiment: Agonist activity at 5-HT2A receptor in Sprague-Dawley rat ileum assessed as induction of contraction. The class given is functional.
For experiment [7] the target is unchanged. Kind of experiment: Antagonist activity at 5-HT2A receptor in Sprague-Dawley rat ielum assessed as reduction in 5-HT-evoked contraction at 10 uM.
For experiment [8] the target is unchanged. As to conditions: Sprague-Dawley, 0.3 uM.
The target is the same in experiment [9]. As to conditions: Sprague-Dawley, 0.1 uM.

Sequence of 5-hydroxytryptamine receptor 2A (Rattus norvegicus) (P14842 whole entry): as the sequence (P14842 whole entry) above

Turning to `O=C(NCCCN1CCN(c2ncccn2)CC1)c1ccccn1`, the Ki in [1] was 500 nM; in experiment [2], 16.8 nM; in [3] it was more than 10000 nM. Besides, the EC50 in experiment [4] (read-out: EC50) is 828 nM. Besides, the Emax in experiment [5] was 32.1%. Also, the outcome in experiment [6] was inactive.
With `O=C(NCCCN1CCN(C(=O)c2ccco2)CC1)c1ccccn1`, the inhibition constant (Ki) in experiment [1] and in experiment [3] was more than 10000 nM throughout. For the same compound, the concentration for a half-maximal effect (EC50) in [4] (read-out: EC50) was determined as 777 nM. Further, the Emax in [5] was 53.1%. In addition, the result in [6] was inactive.
With `O=C(NCCCN1CCN(C(c2ccc(F)cc2)c2ccc(F)cc2)CC1)c1ccccn1`, in [4] (read-out: EC50), the EC50 amounted to 2040 nM. For the same compound, the Emax in experiment [5] was found to be 68.4%. For the same compound, the outcome in [6] was inactive.
`O=C(NCCCN1CCN(c2ccc(Cl)c(Cl)c2)CC1)c1ccccn1`: the inhibition constant (Ki) in experiment [1] came out at 181 nM; in experiment [2] it was 90.4 nM; in experiment [3], 9.57 nM. Also, the half-maximal effective concentration (EC50) in [4] (read-out: EC50) came out at 770 nM. Also, in experiment [5], the Emax was 26.7%. The outcome in experiment [6] was inactive.
On to `O=C(NCCN1CCN(c2ccc(F)cc2)CC1)c1ccccn1`, for which the inhibition constant Ki in experiment [1] amounted to 82 nM; in experiment [2] it was 241 nM; in experiment [3], 79.4 nM.
In the case of `O=C(NCCCN1CCN(c2cccc(C(F)(F)F)c2)CC1)c1ccccn1`, the figures for the Ki in experiment [1], in [2] and in experiment [3] were 17.9 nM, more than 10000 nM and more than 10000 nM, respectively.
Turning to `O=C(NCCN1CCN(Cc2ccc3c(c2)OCO3)CC1)c1ccccn1`, the inhibitory constant (Ki) is more than 10000 nM in experiment [1], more than 10000 nM in experiment [2] and 61.2 nM in [3].
Turning to `O=C(NCCN1CCN(C(c2ccc(F)cc2)c2ccc(F)cc2)CC1)c1ccccn1`, the inhibition constant Ki in experiment [1] is more than 10000 nM.
With `CN1[C@@H]2CC[C@H]1C[C@@H](OC(=O)C(CO)c1ccccc1)C2` (stereo partly drawn), the inhibition result in [7] is “inactive”.
Turning to `O=C(NCCCN1CCN(c2cccc3ccccc23)CC1)c1ccccn1`, the Ki in [1] is 44.1 nM; in experiment [2], 213 nM; in [3], more than 10000 nM.
The matching figures for `O=C(NCCCN1CCN(c2ccc(F)cc2)CC1)c1ccccn1`: more than 10000 nM, 161 nM and 11.7 nM.
As to `NC1=N[C@H](O)[C@H]2[C@H]3O[C@]4(O)O[C@@H]([C@H](O)[C@@]2(N1)[C@@H]4O)[C@]3(O)CO`, in [8], the inhibition result was “inactive”.
For the compound `O=C(NCCN1CCN(C(=O)c2ccco2)CC1)c1ccccn1`, the inhibition constant Ki in [1], in experiment [2] and in experiment [3] was more than 10000 nM throughout.
Consider `CCOc1ccccc1N1CCN(CCNC(=O)c2ccccn2)CC1`, for which the results for the inhibition constant Ki in [1], in experiment [2] and in experiment [3] were 55.4 nM, more than 10000 nM and more than 10000 nM, respectively.
Turning to `O=C(NCCN1CCN(c2ccccc2Cl)CC1)c1ccccn1`, the Ki was 412 nM in [1], more than 10000 nM in experiment [2] and 268 nM in [3].
On the same counts, the results for `O=C(NCCCN1CCN(c2ccccc2F)CC1)c1ccccn1` are 230 nM, 327 nM and more than 10000 nM.
For the compound `O=C(NCCCN1CCN(Cc2ccc3c(c2)OCO3)CC1)c1ccccn1`, the inhibition constant Ki in experiment [1] and in [3] was more than 10000 nM in each case. For the same compound, the 50% effective concentration (EC50) in [4] (read-out: EC50) is 6480 nM. In addition, the Emax in experiment [5] was determined as 75.5%. Also, the result in [6] was inactive.
Take `Cc1cccc(N2CCN(CCCNC(=O)c3ccccn3)CC2)c1C`: the inhibition constant (Ki) in experiment [1] is 88.7 nM; in experiment [2], more than 10000 nM; in experiment [3], 105 nM.
With `N#Cc1ccccc1N1CCN(CCCNC(=O)c2ccccn2)CC1`, the inhibition constant Ki was 108 nM in [1], more than 10000 nM in experiment [2] and 128 nM in experiment [3].
For `O=C(NCCCN1CCN(c2ccccc2)CC1)c1ccccn1`, the Ki in [1] is 104 nM; in experiment [2] it was 277 nM; in experiment [3], 111 nM.
In the case of `O=C(NCCCN1CCN(c2ccc(Cl)cc2)CC1)c1ccccn1`, the inhibition constant Ki was found to be 68 nM in experiment [1], 371 nM in [2] and 39.7 nM in experiment [3].
In the case of `N#Cc1ccccc1N1CCN(CCNC(=O)c2ccccn2)CC1`, the figures for the Ki in experiment [1], in experiment [2] and in [3] were 74.8 nM, 616 nM and more than 10000 nM, respectively.
With `COc1ccccc1N1CCN(CCCNC(=O)c2ccccn2)CC1`, the inhibition constant Ki in experiment [1] was 40.1 nM; in experiment [2], more than 10000 nM; in [3] it was 128 nM.
On the same counts, the results for `O=C(NCCN1CCN(c2cccc3ccccc23)CC1)c1ccccn1` are 20.8 nM, 91.1 nM and 116 nM.
`O=C(NCCN1CCN(c2ccccc2)CC1)c1ccccn1`: the inhibitory constant (Ki) in experiment [1] is 161 nM; in experiment [2], 53.2 nM; in experiment [3], more than 10000 nM. The EC50 result in [4] was “Not Active”.
On to `O=C(NCCCN1CCN(C(c2ccccc2)c2ccc(Cl)cc2)CC1)c1ccccn1` (stereo not drawn), for which the results for the Ki in experiment [1], in experiment [2] and in experiment [3] were 443 nM, 725 nM and more than 10000 nM, respectively.
In the case of `O=C(NCCCN1CCN(c2ccccn2)CC1)c1ccccn1`, the inhibitory constant (Ki) is 495 nM in experiment [1], more than 10000 nM in experiment [2] and 140 nM in experiment [3].
For the compound `COc1ccc(N2CCN(CCCNC(=O)c3ccccn3)CC2)cc1`, the Ki in experiment [1], in [2] and in [3] was more than 10000 nM throughout.
`O=C(NCCN1CCN(c2ccccn2)CC1)c1ccccn1`: the inhibition constant (Ki) was 32.7 nM in experiment [1], more than 10000 nM in experiment [2] and more than 10000 nM in [3].
With `CCOc1ccccc1N1CCN(CCCNC(=O)c2ccccn2)CC1`, the inhibition constant (Ki) was determined as 85.6 nM in experiment [1], 119 nM in experiment [2] and 80 nM in [3].
With `O=C(NCCN1CCN(c2cccc(C(F)(F)F)c2)CC1)c1ccccn1`, the EC50 in experiment [4] (read-out: EC50) was 161 nM. Moreover, in experiment [5], the Emax is 48.4%. Further, the result in experiment [6] was inactive.
For the compound `Cc1ccc(N(CC2=NCCN2)c2cccc(O)c2)cc1`, the inhibition result in experiment [7] is “inactive”.
For `O=C(NCCCN1CCN(c2cccc(Cl)c2)CC1)c1ccccn1`, the Ki was 59.5 nM in experiment [1], 80.7 nM in experiment [2] and 101 nM in experiment [3].
Consider `O=C(NCCN1CCN(c2ccccc2F)CC1)c1ccccn1`, for which the inhibition constant Ki is 158 nM in experiment [1], more than 10000 nM in experiment [2] and more than 10000 nM in experiment [3].
In the case of `O=C(NCCN1CCN(C(c2ccccc2)c2ccc(Cl)cc2)CC1)c1ccccn1` (stereo not drawn), the Ki worked out at 540 nM in experiment [1], 504 nM in experiment [2] and 49.8 nM in [3].
Consider `Cc1cccc(N2CCN(CCNC(=O)c3ccccn3)CC2)c1C`, for which the inhibition constant (Ki) in experiment [1] is 215 nM; in experiment [2], more than 10000 nM; in experiment [3], more than 10000 nM.
For `O=C(c1ccc(F)cc1)C1CCN(CCn2c(=O)[nH]c3ccccc3c2=O)CC1`, the inhibition result in [9] was “Active”.
On to `COc1ccc(N2CCN(CCNC(=O)c3ccccn3)CC2)cc1`, for which the inhibition constant Ki in [1] is 138 nM; in experiment [2], 9.33 nM; in [3], more than 10000 nM. Moreover, the EC50 entry in [4] is “Not Active”.
For `COc1ccccc1N1CCN(CCNC(=O)c2ccccn2)CC1`, the Ki is 599 nM in experiment [1], 0.0224 nM in experiment [2] and more than 10000 nM in experiment [3]. Also, in experiment [4] (read-out: EC50), the EC50 turned out to be 4250 nM. In addition, the maximal effect (Emax) in experiment [5] was found to be 33.7%. Also, in [6], the result was inactive.
For the compound `O=C(NCCN1CCN(c2cccc(Cl)c2)CC1)c1ccccn1`, the values for the Ki in experiment [1], in experiment [2] and in experiment [3] were 267 nM, 309 nM and 90.9 nM, respectively.
For `O=C(NCCCN1CCN(c2ccccc2Cl)CC1)c1ccccn1`, the Ki in experiment [1] amounted to 71.6 nM; in experiment [2], 763 nM; in experiment [3], 1050 nM.
